High-throughput results: PubChem, Broad Institute
Sampled rows, rich in hits. Any-hit rate of the full collection: about 2%.
DENV2 CPE = protects cells from dengue virus 2 cytopathic effect. DENV2-infected cells, cytopathic effect rescue, plate reader. CPE inhibition, % at 9.99 µM. 350,000 tested, 1.7% active. AID 651640; in the data active = CPE inhibition above about 20%, passing the limit was not always enough; tested in BHK-21 cells;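 note: 0% = median of neutral control wells and 100% = median of positive control wells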
CaV13 FRET inh = Disruptors of the CACNA1D IQ motif to Ca2+-dependent inactivation inhibitor domain association, primary screening, Förster resonance energy transfer in intact living …; HEK cells, CFP/YFP FRET ICDI-IQ, plate reader, 10 min; percent FRET-ratio fall versus neutral wells; inhibition, % at 12.3 µM; 340,000 tested, 0.098% active; AID 743397;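 active = mean replicate inhibition of at least 30% and at least 1% of replicates passing that level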;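 note: 0% = median of the neutral control wells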
XiGFP reactiv = X-chromosome reactivation activator. XiGFP mouse fibroblasts, % GFP-positive cells imaging, 3 d; cells co-treated with 5-aza-dC sensitizer; scaled so ellipticine positive control = 100%. activation, % at 7.58 µM. 360,000 tested, 0.055% active;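 active = mean normalized replicate activation at least 10% and every replicate at or above 10%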;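 note: 0% = median of on-plate neutral control wells and 100% = ellipticine 6 µM median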
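Assay system – SV40-immortalized XiGFP fibroblast cells, line 68-5-11 · Buffer or medium – DMEM supplemented with 5-aza-dC as sensitizing agent · Dosing – one concentration, pinned · Benchmarks – positive control ellipticine, 6 µM final · Times – 3 days compound exposure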
FN deposit inh = fibronectin deposition inhibition; AID 743247; AH1F fibroblasts, Alexa488-fibronectin deposition fluorescence, overnight; inhibition, % at 12.6 µM; 350,000 tested, 0.086% active;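 active = mean inhibition across replicates of 30% or more, regardless of how many single replicates reach that level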;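 note: positive control wells lacked labelled fibronectin entirely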
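Schedule: 1 h cell adhesion before compound, then overnight fibronectin incubation; test system: AH1F fibroblast monolayer depositing Alexa488-labelled fibronectin into matrix; quantity: 10000 AH1F cells per well; probe or stimulus: fluorescent fibronectin at 24 nM final; signal: fluorescence, ex 485 nm, em 525 nm; evaluation: percent inhibition as loss of matrix-bound fibronectin fluorescence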
CASP6 VEID inh = blocks human caspase-6 cleavage activity; P55212; purified caspase-6, Z-VEID-R110 cleavage fluorescence; inhibition, % at 12.5 µM; 350,000 tested, 0.53% active;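 active = mean inhibition across replicates at least about 35%, with every replicate also reaching that limit, limit read from the data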;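 note: 0% = median of neutral control wells and 100% = no fluorescence left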
Target sequence (P55212 24-179 limits assumed): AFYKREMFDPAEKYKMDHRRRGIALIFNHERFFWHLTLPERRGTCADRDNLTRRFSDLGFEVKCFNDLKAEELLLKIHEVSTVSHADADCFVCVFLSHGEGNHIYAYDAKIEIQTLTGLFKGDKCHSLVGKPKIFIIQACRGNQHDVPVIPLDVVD
Target sequence (P55212 194-293 limits assumed): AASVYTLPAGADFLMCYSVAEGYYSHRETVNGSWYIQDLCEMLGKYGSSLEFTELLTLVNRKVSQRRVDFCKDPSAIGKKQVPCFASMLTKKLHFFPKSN
Active calls of the source: *; ? = inconclusive; / = no result given; ! = not active in a repeat.

SMILES	DENV2 CPE	CaV13 FRET inh	XiGFP reactiv	FN deposit inh	CASP6 VEID inh
COc1ccc(S(=O)(=O)N(C)C[C@@H]2Oc3ccc(NC(=O)CCC(F)(F)F)cc3CC(=O)N([C@@H](C)CO)C[C@H]2C)cc1	25*	/	0	/	1
COCCNC(=O)C1(C)CCN(C(=O)c2cc(C(C)(C)C)nn2C)C1 (stereo not drawn)	38*	-5	0	3	-2
COc1ccc2c3c([nH]c2c1)[C@H](CO)N(Cc1ccccn1)CC31CN(C(C)=O)C1	47*	/	0	/	/
Cc1ccccc1-c1ccc([C@@H]2[C@H](CO)N3CCCCN(C(=O)Nc4cccc(F)c4)C[C@@H]23)cc1	38*	/	0	/	-4
COc1ccc2c3c([nH]c2c1)[C@H](CO)N(C(=O)C1CCC1)CC31CN(C(=O)NC(C)C)C1	16	/	0	/	6
CCCC#Cc1cnc2c(c1)C(=O)N([C@H](C)CO)C[C@H](C)[C@@H](CN(C)C(=O)Nc1ccc(OC)cc1)O2	6	/	0	-6	1
COCC(=O)Nc1ccc2c(c1)OC[C@H](C)N(C(=O)CC1CC1)C[C@H](C)[C@H](OC)CN(C)C2=O	31*	/	0	/	-1
Cc1cccc(C)c1-n1nnnc1C1(C)CCC(=O)N1Cc1cccs1 (stereo not drawn)	57*	-6	0	6	-1
C[C@@H]1CCCCO[C@H](CN(C)Cc2ccc3c(c2)OCO3)[C@@H](C)CN([C@H](C)CO)C(=O)c2cc(NC(=O)NC3CCCCC3)ccc2O1	?	/	0	/	-1
COc1ccc2c3c(n(C)c2c1)[C@H](CO)N(C(C)=O)CC31CCN(C(=O)C2CC2)CC1	-1	/	0	/	-1
Cc1ccc2c(c1)c1c3n2CCN(C(=O)C2CC2)C3CCC1 (stereo not drawn)	54*	-8	0	-2	4
CC(C)NC(=O)Nc1ccc2c(c1)C(=O)N([C@@H](C)CO)C[C@@H](C)[C@@H](CN(C)C(=O)CCCN(C)C)OCCCC[C@@H](C)O2	15	/	0	-3	-2
Cc1ccc(C)c(SCC(=O)NCc2ccco2)c1	/	-4	/	-5	/
CCCCCCSc1cc(-c2nc3cc(C)ccn3c2NCCCC)ccc1OC	2	78*!	0	-9	2
CC(C)(C)n1nnnc1C(c1cc2ccccc2o1)N1CCOCC1 (stereo not drawn)	107*	-5	0	2	-3
CCCNC(=O)N(C)C[C@H]1Oc2ncc(Br)cc2C(=O)N([C@@H](C)CO)C[C@@H]1C	-3	/	1	10	-6
CCCSc1nc2c(cnn2-c2ccc(C)c(C)c2)c(=O)[nH]1	5	-5	0	-1	-1
CCOC1=NN(c2ncc(C(F)(F)F)cc2Cl)C(=O)C1	-1	34*	0	-8	-2
Cc1c(C(=O)NCc2ccc3c(c2)OCCO3)sc(=O)n1Cc1ccccc1C(F)(F)F	8	11	0	-10	0
C[C@H](CO)N1C[C@H](C)[C@@H](CN(C)C(=O)C2CCCCC2)OCCCC[C@H](C)Oc2ccc(NC(=O)Nc3cccc4ccccc34)cc2C1=O	14	/	0	/	-1
C[C@H]1CN([C@@H](C)CO)C(=O)c2cc(C#CC(C)(C)O)cnc2O[C@H]1CN(C)Cc1cncnc1	33*	/	-1	-2	-7
Cc1cccc(-c2ccc([C@@H]3[C@@H](CO)N4CCCCN(S(=O)(=O)c5cccc(C)c5)C[C@@H]34)cc2)c1	21*	/	0	/	-1
CN(C)C(=O)c1cccc(-c2ccc3n(c2=O)C[C@@H]2N[C@H]3[C@H](C(=O)NC3CCC3)[C@H]2CO)c1	-7	/	1	/	3
CC(C)Cc1ccc(CN2C(C)C(=O)N(Cc3cn(Cc4ccco4)nn3)CCS2(=O)=O)cc1 (stereo not drawn)	0	/	/	-5	46*
O=C(Nc1ccc(-c2ccccc2)cc1)c1ccc2c(c1)S(=O)(=O)c1ccccc1C2=O	-16	-10	0	-21	-5
SMILES	DENV2 CPE	CaV13 FRET inh	XiGFP reactiv	FN deposit inh	CASP6 VEID inh
NCCCCCNC(=O)[C@@H]1C[C@@H]2C(=O)N[C@@H](Cc3ccccc3)C(=O)N2[C@@H]1c1cccc(OCCO)c1	1	/	/	/	-14
CNC(=O)C[C@H]1CC[C@H]2[C@H](COc3ccc(NC(=O)c4ccc(F)c(F)c4)cc3C(=O)N2C)O1	?	/	0	-7	-1
C[C@H](CO)N1C[C@H](C)[C@H](CN(C)S(C)(=O)=O)Oc2c(NS(C)(=O)=O)cccc2C1=O	3	/	0	/	-1
CNC(=O)C[C@H]1CC[C@@H]2[C@H](COc3ccc(NC(=O)c4ccc(F)c(F)c4)cc3C(=O)N2C)O1	95*	/	0	-7	-2
COc1ccc(C(=O)Nc2ccc3c(c2)C(=O)N(C)C[C@H](OC)[C@@H](C)CN(C(C)=O)[C@H](C)CO3)cc1	-1	/	0	3	/
N#C[C@@H]1[C@H](c2ccccc2C2=CCCC2)[C@H](CO)N1C(=O)NC1CCCC1	2	/	0	-16	3
CO[C@@H](C(=O)N(C)C[C@@H]1OCc2ccccc2-c2c(n(C)c3ccccc23)C(=O)N([C@@H](C)CO)C[C@H]1C)c1ccccc1	/	/	0	3	/
C[C@H]1CCCCO[C@H](CN(C)C(=O)Nc2ccc(C(F)(F)F)cc2)[C@@H](C)CN([C@@H](C)CO)C(=O)c2cc(NC(=O)Cc3ccccc3)ccc2O1	14	/	2	-6	/
CCCCN1C(Nc2ccccc2)=NC[C@@H]1Cc1ccccc1	22*	-6	0	1	14
O=C(CN1CCOCC1)N1CCCCN2[C@H](CO)[C@H](c3ccc(/C=C/c4ccccc4)cc3)[C@H]2C1	54*	/	0	/	-8
Nc1cc2cccnc2cc1Cl	-4	-5	0	-2	62*
CC(Oc1ccccc1Cl)C(=O)N1CCOCC1 (stereo not drawn)	107*	-3	0	-1	2
CCCc1cc(-c2n[nH]c(C(=O)OCC)c2-c2cscn2)c(O)cc1O	-2	-6	/	/	45*
CSCCC(NS(=O)(=O)c1ccccc1F)C(=O)NCC(C)(C)N1CCOCC1 (stereo not drawn)	-4	-5	0	-18	54*
C[C@@H]1CN([C@@H](C)CO)S(=O)(=O)c2ccc(C#CC3CC3)cc2O[C@@H]1CN(C)S(C)(=O)=O	-7	/	-1	-10	7
CC(=O)N(C)C[C@H]1Oc2ncc(C#Cc3ccccc3)cc2C(=O)N([C@@H](C)CO)C[C@H]1C	-7	/	-1	/	-1
CCC(=O)N[C@@H]1C=C[C@H](CC(=O)NCC2CC2)O[C@@H]1CO	-8	/	0	13	1
